Measurements: ChEMBL document CHEMBL4422657, “Amino acid based prodrugs of a fosmidomycin surrogate as antimalarial and antitubercular agents” (Bioorg Med Chem, 2019)
Values after ≈ are worked out from the molar mass of the structure shown.

Assays:
[1] = Toxicity in Swiss mouse infected with Plasmodium berghei ANKA assessed as change in body weight at 50 mg/kg, ip administered once daily for 5 days measured on 7 days post infection (reference value: 89%); format: organism-based; settings: in vivo, 168 h
Plasmodium berghei [2] = test: Antimalarial activity against Plasmodium berghei ANKA infected in Swiss mouse assessed as parasitaemia at 50 mg/kg, ip administered once daily for 5 days measured on 7 days post infection by flow cytometry (reference value: 19%); format: functional
How it was run: (§1)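 Mice infected with P. berghei GFP ANKA strain were dosed intraperitoneally once daily for 5 consecutive days, at 50 mg/kg for test compounds or 10 mg/kg for chloroquine as the reference. Parasitemia was measured in surviving animals on days 4, 7, 11 and 14 post infection by flow cytometry, using 10 μL blood in 2000 μL PBS. Percent reduction was calculated against vehicle-treated infected controls.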

Plasmodium berghei [3] = test: Antimalarial activity against Plasmodium berghei ANKA infected in Swiss mouse assessed as mean survival days at 50 mg/kg, ip administered once daily for 5 days (reference value: 11.2 day); format: functional
Plasmodium berghei [4] = test: Antimalarial activity against Plasmodium berghei ANKA infected in Swiss mouse assessed as parasitaemia at 50 mg/kg, ip administered once daily for 5 days measured on 4 days post infection by flow cytometry (reference value: 17.1%); format: functional; how it was run: as §1
Plasmodium berghei [5] = test: Antimalarial activity against Plasmodium berghei ANKA infected in Swiss mouse assessed as suppression of parasitaemia at 50 mg/kg, ip administered once daily for […] measured on 4 days post infection by flow cytometry relative to control; format: functional
[6] = Toxicity in Swiss mouse infected with Plasmodium berghei ANKA assessed as change in body weight at 50 mg/kg, ip administered once daily for 5 days measured on 14 days post infection (reference value: 75%); format: organism-based; settings: in vivo, 336 h
Plasmodium berghei [7] = test: Antimalarial activity against Plasmodium berghei ANKA infected in Swiss mouse assessed as parasitaemia at 50 mg/kg, ip administered once daily for 5 days measured on 14 days post infection by flow cytometry (reference value: 64.6%); format: functional
[8] = Toxicity in Swiss mouse infected with Plasmodium berghei ANKA assessed as change in body weight at 50 mg/kg, ip administered once daily for 5 days measured on 4 days post infection (reference value: 100%); format: organism-based; settings: in vivo, 96 h
Plasmodium berghei [9] = test: Antimalarial activity against Plasmodium berghei ANKA infected in Swiss mouse assessed as parasitaemia at 50 mg/kg, ip administered once daily for 5 days measured on 11 days post infection by flow cytometry (reference value: 44%); format: functional; how it was run: as §1
[10] = Toxicity in Swiss mouse infected with Plasmodium berghei ANKA assessed as change in body weight at 50 mg/kg, ip administered once daily for 5 days measured on 11 days post infection (reference value: 81%); format: organism-based; settings: in vivo, 264 h
[11] = tested on: Mycobacterium tuberculosis; test: Antitubercular activity against Mycobacterium tuberculosis H37Rv after 7 days by Resazurin microtitre assay; format: functional; settings: 168 h
How it was run: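 Resazurin microtiter assay with M. tuberculosis H37Rv in Middlebrook 7H9 + 10% OADC + 0.5% glycerol + 0.1% casitone. Two-fold dilutions, final 50 to 3.12 µM. Inoculum from LJ subculture at McFarland 1, diluted 1:10. 7 days at 37 °C, normal atmosphere, then resazurin overnight. MIC is the lowest concentration preventing the blue-to-pink change, read visually.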

MRC5 = test: Cytotoxicity against human MRC5 cells after 24 hrs by resazurin dye based assay; format: cell-based; settings: MRC5, 24 h
How it was run: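 MRC-5 human lung fibroblasts were grown in DMEM with 10% heat-inactivated FCS at 37 °C, 5% CO2. Cells were seeded at 4 x 10^4 per well and allowed to recover for at least 24 h, then exposed for 24 h to a two-fold dilution series (128 to 0.5 µM final). Cells were PBS-washed and incubated with resazurin for 3 h, and fluorescence was read at 560/590 nm. Tamoxifen served as positive control.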

Plasmodium falciparum = test: Antiplasmodial activity against chloroquine-resistant Plasmodium falciparum K1 infected in human erythrocytes measured after 72 hrs Malstat/NBT reagent based assay; format: functional, organism-based; settings: K1, 72 h
How it was run: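 Infected human red blood cells (1% parasitaemia, 2% haematocrit) incubated 72 h with compound, then frozen at -20 °C. Growth read by Malstat: haemolysate with Malstat reagent 15 min RT, then NBT/PES 2 h RT in dark, absorbance at 655 nm. Chloroquine positive control. IC50 reported.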

[12] = tested on: Mycobacterium tuberculosis; test: Antitubercular activity against Mycobacterium tuberculosis H37Rv ATCC 27294 after 1 to 2 weeks; format: functional
Plasmodium berghei [13] = test: Antimalarial activity against Plasmodium berghei ANKA infected in Swiss mouse assessed as mean survival days at 10 mg/kg, ip administered once daily for 5 days (reference value: 11.2 day); format: functional
[14] = Toxicity in Swiss mouse infected with Plasmodium berghei ANKA assessed as change in body weight at 10 mg/kg, ip administered once daily for 5 days measured on 11 days post infection (reference value: 81%); format: organism-based; settings: in vivo, 264 h
[15] = Toxicity in Swiss mouse infected with Plasmodium berghei ANKA assessed as change in body weight at 10 mg/kg, ip administered once daily for 5 days measured on 7 days post infection (reference value: 89%); format: organism-based; settings: in vivo, 168 h
Plasmodium berghei [16] = test: Antimalarial activity against Plasmodium berghei ANKA infected in Swiss mouse assessed as parasitaemia at 10 mg/kg, ip administered once daily for 5 days measured on 11 days post infection by flow cytometry (reference value: 44%); format: functional; how it was run: as §1
Plasmodium berghei [17] = test: Antimalarial activity against Plasmodium berghei ANKA infected in Swiss mouse assessed as parasitaemia at 10 mg/kg, ip administered once daily for 5 days measured on 7 days post infection by flow cytometry (reference value: 19%); format: functional; how it was run: as §1
Plasmodium berghei [18] = test: Antimalarial activity against Plasmodium berghei ANKA infected in Swiss mouse assessed as suppression of parasitaemia at 10 mg/kg, ip administered once daily for 5 days measured on 4 days post infection by flow cytometry relative to control; format: functional; how it was run: as §1
[19] = Toxicity in Swiss mouse infected with Plasmodium berghei ANKA assessed as change in body weight at 10 mg/kg, ip administered once daily for 5 days measured on 4 days post infection (reference value: 100%); format: organism-based; settings: in vivo, 96 h
Plasmodium berghei [20] = test: Antimalarial activity against Plasmodium berghei ANKA infected in Swiss mouse assessed as parasitaemia at 10 mg/kg, ip administered once daily for 5 days measured on 4 days post infection by flow cytometry (reference value: 17.1%); format: functional; how it was run: as §1

SMILES | MIC [11] [µM] | IC50 (MRC5) [µM] | IC50 (Plasmodium falciparum) [µM] | also measured
CC(C)OC(=O)OCOP(=O)(CCCC(=O)N(C)O)OCOC(=O)OC(C)C |  |  |  | Activity [1]: 105%; Activity (Plasmodium berghei [2]): 0.04%; MSD (Plasmodium berghei [3]): 15.3 days; Activity (Plasmodium berghei [4]): 0.2%; Activity (Plasmodium berghei [5]): 99%; Activity [6]: 100%; Activity (Plasmodium berghei [7]): 16.4%; Activity [8]: 104%; Activity (Plasmodium berghei [9]): 3.7%; Activity [10]: 105%
CCOC(=O)[C@@H](N)Cc1ccc(OP(=O)(CCCC(=O)N(C)O)Oc2ccc(C[C@H](N)C(=O)OCC)cc2)cc1 | > 50 | > 64 | 0.23 | 
CC(C)C[C@H](NP(=O)(CCCC(=O)N(C)O)N[C@@H](CC(C)C)C(=O)OC(C)C)C(=O)OC(C)C | > 50 | > 64 | 4.97 | 
CCOC(=O)[C@H](C)NP(=O)(CCCC(=O)N(C)O)N[C@@H](C)C(=O)OCC | 20 (≈ 7.91 µg/mL) | > 64 | 5.06 | 
CCOC(=O)[C@H](CC(C)C)NP(=O)(CCCC(=O)N(C)O)N[C@@H](CC(C)C)C(=O)OCC | 50 (≈ 24 µg/mL) | > 64 | 3.91 | 
CC(C)C[C@H](NP(=O)(CCCC(=O)N(C)O)N[C@@H](CC(C)C)C(=O)OC1CCCCC1)C(=O)OC1CCCCC1 | > 50 | 7.65 | 4.56 | 
CCOC(=O)[C@@H]1CCCN1P(=O)(CCCC(=O)N(C)O)N1CCC[C@H]1C(=O)OCC | > 50 | > 64 | 10.2 | 
CCOC(=O)[C@H](C)NP(=O)(N[C@@H](C)C(=O)OCC)C(CCC(=O)N(C)O)c1ccc(Cl)c(Cl)c1 (stereo not given in full) | > 50 | > 64 | > 36.6 | 
CCOC(=O)[C@H](CCCCN)NP(=O)(CCCC(=O)N(C)O)N[C@@H](CCCCN)C(=O)OCC | > 50 | > 64 | 0.96 | Activity [1]: 79%; Activity (Plasmodium berghei [2]): 30.1%; MSD (Plasmodium berghei [3]): 8.7 days; Activity (Plasmodium berghei [4]): 17.1%; Activity (Plasmodium berghei [5]): 0.6%; Activity [8]: 99%; Activity (Plasmodium berghei [9]): 34.7%; Activity [10]: 67%
CCOC(=O)[C@@H](NP(=O)(CCCC(=O)N(C)O)N[C@H](C(=O)OCC)[C@@H](C)CC)[C@@H](C)CC | > 50 | > 64 | 2 | 
CCOC(=O)[C@H](Cc1ccccc1)NP(=O)(CCCC(=O)N(C)O)N[C@@H](Cc1ccccc1)C(=O)OCC | > 50 | > 64 | 4.71 | 
CCCCCOC(=O)[C@H](CC(C)C)NP(=O)(CCCC(=O)N(C)O)N[C@@H](CC(C)C)C(=O)OCCCCC | > 50 | 7.46 | 2.37 | 
CC(C)C[C@H](NP(=O)(CCCC(=O)N(C)O)N[C@@H](CC(C)C)C(=O)OCc1ccccc1)C(=O)OCc1ccccc1 | > 50 | 7.94 | 2.02 | 
CCOC(=O)[C@@H](NP(=O)(CCCC(=O)N(C)O)N[C@H](C(=O)OCC)C(C)C)C(C)C | > 50 | > 64 | 12.7 | 
COC(=O)[C@H](CC(C)C)NP(=O)(CCCC(=O)N(C)O)N[C@@H](CC(C)C)C(=O)OC | > 50 | > 64 | 1.76 | 
CCOC(=O)[C@H](Cc1ccc(OP(=O)(Oc2ccc(C[C@H](NC(C)=O)C(=O)OCC)cc2)C(CCC(=O)N(C)O)c2ccc(Cl)c(Cl)c2)cc1)NC(C)=O (stereo not given in full) | > 50 | 36.9 | > 41.1 | 
CCOC(=O)[C@H](Cc1ccc(OP(=O)(CCCC(=O)N(C)O)Oc2ccc(C[C@H](NC(C)=O)C(=O)OCC)cc2)cc1)NC(C)=O | > 50 | > 64 | 0.31 | Activity [1]: 104%; Activity (Plasmodium berghei [2]): 6.5%; MSD (Plasmodium berghei [3]): 12.7 days; Activity (Plasmodium berghei [4]): 3%; Activity (Plasmodium berghei [5]): 82%; Activity [6]: 69%; Activity (Plasmodium berghei [7]): 32.6%; Activity [8]: 102%; Activity (Plasmodium berghei [9]): 29.2%; Activity [10]: 86%
CC(=O)N(CCCP(=O)(OCOC(=O)OC(C)(C)C)OCOC(=O)OC(C)(C)C)OCc1ccc(-c2ccccc2)cc1 |  |  |  | MIC [12]: 5.3 to 21 µM (≈ 3.31 to 13.1 µg/mL)
CCN(CC)CCCC(C)Nc1ccnc2cc(Cl)ccc12 (stereo not given) [CHLOROQUINE] |  |  |  | MSD (Plasmodium berghei [13]): 14 days; Activity [14]: 101%; Activity [15]: 101%; Activity (Plasmodium berghei [16]): 11.9%; Activity (Plasmodium berghei [17]): 0.6%; Activity (Plasmodium berghei [18]): 98.6%; Activity [19]: 99%; Activity (Plasmodium berghei [20]): 0.2%
